This note sets out measurements from PMC9322249 (Journal of Food and Drug Analysis, 2017).

A short description of one experiment: Chelating power. The settings on record: for ChP: EDTAE units, X = EO or compound. The procedure, abridged: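 Ferrous ion chelation by essential oils and their major components, by a published method, in triplicate. Results are expressed as EDTA equivalents per volume of EO, mean ± SD, with ANOVA/Tukey's HSD (p < 0.05).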
Experiment [1] is described as follows: Thiobarbituric acid reactive substances. The settings on record: for TBARS: BHTE units, X = EO or compound. The procedure, abridged:
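TBARS formation by oxidation measured in soybean lecithin homogenate as lipid-rich medium, by a published method, in triplicate. Values are expressed as μmol BHTE/mL EO, mean ± SD, with ANOVA/Tukey's HSD (p < 0.05).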

The next experiment is described as follows: Reducing power. The settings on record: AAE units; X = EO or compound. In a few lines: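 Reduction of potassium ferricyanide by the oils and individual components, by a published method, in triplicate. Results are reported as ascorbic acid equivalents per volume of EO, mean ± SD, with ANOVA/Tukey's HSD (p < 0.05).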
The nature of experiment [2]: DPPH radical scavenging capacity. The settings on record: TEAC units; X = EO or compound. The procedure, abridged:
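DPPH radical scavenging by essential oils and individual components, by a published method, in triplicate. Values are expressed as μmol TE/mL EO and given as mean ± SD, with ANOVA/Tukey's HSD at p < 0.05.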
In general terms: Loss of DPPH colour is used to gauge radical scavenging.

The nature of experiment [3]: ABTS radical cation bleaching assay. The settings on record: TEAC units; X = EO or compound. In a few lines: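 ABTS radical cation (ABTS•+) bleaching by essential oils and their individual components, run in triplicate by a published method. Results are given as mean ± SD, compared by ANOVA with Tukey's HSD (p < 0.05).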
Experiment [4] is described as follows: Oxygen radical absorption capacity. Conditions: TEAC units; X = EO or compound. In a few lines:
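Peroxyl radical (ROO) scavenging by the oils and individual components, following a published ORAC method, in triplicate. Data are mean ± SD, with significance by ANOVA/Tukey's HSD (p < 0.05).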

Consider `CC12CCC(CC1)C(C)(C)O2` [1,8-Cineole], for which, in the experiment “Chelating power”, the ChP was 6.7 ± 0.4 μmol EDTAE/mL X. Further, the TBARS result in experiment [1] is “N/D (Activity lower than 0.05 units at a maximum assay concentration of 100 mM)”. Also, in “Reducing power”, the RdP entry is recorded as “N/D (Activity lower than 0.05 units at a maximum assay concentration of 100 mM)”. For the same compound, the DPPH result in experiment [2] was “N/D (Activity lower than 0.05 units at a maximum assay concentration of 100 mM)”. The ABTS in experiment [3] is 0.2 ± 0.0 μmol TE/mL X. Also, the ORAC entry in experiment [4] is given as “N/D (Activity lower than 0.05 units at a maximum assay concentration of 100 mM)”.
In the case of `CC1(C)C2CCC1(C)C(O)C2` (stereo not drawn) [Borneol], the ChP result in the experiment “Chelating power” is “N/D (Activity lower than 0.05 units at a maximum assay concentration of 100 mM)”. The TBARS entry in experiment [1] is recorded as “N/D (Activity lower than 0.05 units at a maximum assay concentration of 100 mM)”. Besides, the RdP result in the experiment “Reducing power” is reported as “N/D (Activity lower than 0.05 units at a maximum assay concentration of 100 mM)”. For the same compound, the DPPH entry in experiment [2] was “N/D (Activity lower than 0.05 units at a maximum assay concentration of 100 mM)”. In experiment [3], the ABTS entry is recorded as “N/D (Activity lower than 0.05 units at a maximum assay concentration of 100 mM)”. Besides, the ORAC entry in experiment [4] is recorded as “N/D (Activity lower than 0.05 units at a maximum assay concentration of 100 mM)”.
For the compound `C=C1C2CCC(C2)C1(C)C` (stereo not drawn) [Camphene], the ChP in “Chelating power” is given as 9.9 ± 0.7 μmol EDTAE/mL X. In addition, the TBARS result in experiment [1] is listed as “N/D (Activity lower than 0.05 units at a maximum assay concentration of 100 mM)”. The compound also showed a RdP in the experiment “Reducing power” of 3238.9 ± 157.4 μmol AAE/L X. Besides, the DPPH result in experiment [2] is on record as “N/D (Activity lower than 0.05 units at a maximum assay concentration of 100 mM)”. In experiment [3], this compound displayed an ABTS of 0.8 ± 0.0 μmol TE/mL X. The ORAC result in experiment [4] was “N/D (Activity lower than 0.05 units at a maximum assay concentration of 100 mM)”.
For the compound `Cc1ccc(C(C)C)cc1O` [Carvacrol], the ChP entry in the experiment “Chelating power” was “N/D (Activity lower than 0.05 units at a maximum assay concentration of 100 mM)”. For the same compound, the TBARS in experiment [1] was 600.7 ± 102.2 μmol BHTE/mL X. The same compound gave a RdP in “Reducing power” of 3239.6 ± 143.0 μmol AAE/L X. The compound further yielded a DPPH in experiment [2] of 34.9 ± 2.5 μmol TE/mL X. This compound also yielded an ABTS in experiment [3] of 7804.4 ± 268.1 μmol TE/mL X. This compound came in with an ORAC in experiment [4] of 2.8 ± 0.1 μmol TE/μL X.
With `C=CC(=C)CCC=C(C)C` [Myrcene], in the experiment “Chelating power”, the ChP amounted to 14.4 ± 1.0 μmol EDTAE/mL X. For the same compound, in experiment [1], the TBARS result is recorded as “N/D (Activity lower than 0.05 units at a maximum assay concentration of 100 mM)”. For the same compound, the RdP result in “Reducing power” is “N/D (Activity lower than 0.05 units at a maximum assay concentration of 100 mM)”. The DPPH entry in experiment [2] was “N/D (Activity lower than 0.05 units at a maximum assay concentration of 100 mM)”. The ABTS entry in experiment [3] is recorded as “N/D (Activity lower than 0.05 units at a maximum assay concentration of 100 mM)”. Besides, the ORAC entry in experiment [4] is recorded as “N/D (Activity lower than 0.05 units at a maximum assay concentration of 100 mM)”.
In the case of `CC(C)C12CCC(C)(O)C1C2` (stereo not drawn) [Sabinene hydrate], in “Chelating power”, the ChP amounted to 44.9 ± 3.7 μmol EDTAE/mL X. For the same compound, in experiment [1], the TBARS is 97.2 ± 4.2 μmol BHTE/mL X. Moreover, the RdP entry in “Reducing power” is given as “N/D (Activity lower than 0.05 units at a maximum assay concentration of 100 mM)”. The DPPH entry in experiment [2] was “N/D (Activity lower than 0.05 units at a maximum assay concentration of 100 mM)”. In experiment [3], the ABTS stood at 3.2 ± 0.2 μmol TE/mL X. In addition, the ORAC in experiment [4] is 0.3 ± 0.0 μmol TE/μL X.
As for `CC1=CCC(O)(C(C)C)CC1` (stereo not drawn) [Terpinen-4-ol], the ChP in “Chelating power” was 10.3 ± 0.7 μmol EDTAE/mL X. Moreover, the TBARS in experiment [1] amounted to 50.2 ± 10.6 μmol BHTE/mL X. Moreover, the RdP entry in “Reducing power” is “N/D (Activity lower than 0.05 units at a maximum assay concentration of 100 mM)”. The compound further displayed a DPPH in experiment [2] of 0.3 ± 0.0 μmol TE/mL X. The ABTS in experiment [3] was determined as 1.8 ± 0.1 μmol TE/mL X. Also, the ORAC in experiment [4] is 2.2 ± 0.1 μmol TE/μL X.
As to `C=CC(C)(CCC=C(C)C)OC(C)=O` (stereo not drawn) [linalyl acetate], in the experiment “Chelating power”, the “Chelating power (ChP), result in words” value is reported as “high ChP” and the ChP stood at 125.7 ± 9.4 μmol EDTAE/mL X. Also, in experiment [1], the TBARS is 19.6 ± 0.6 μmol BHTE/mL X. Moreover, the RdP result in the experiment “Reducing power” is reported as “N/D (Activity lower than 0.05 units at a maximum assay concentration of 100 mM)”. Moreover, in experiment [2], the DPPH result is listed as “N/D (Activity lower than 0.05 units at a maximum assay concentration of 100 mM)”. Also, the ABTS in experiment [3] was 0.3 ± 0.0 μmol TE/mL X. Also, the ORAC in experiment [4] is 1.0 ± 0.1 μmol TE/μL X.
`CC1=CCC2CC1C2(C)C` (stereo not drawn) [α-Pinene]: in the experiment “Chelating power”, the ChP came to 104.8 ± 7.0 μmol EDTAE/mL X. Moreover, the TBARS in experiment [1] is given as 16.3 ± 0.5 μmol BHTE/mL X. Also, the RdP result in “Reducing power” is “N/D (Activity lower than 0.05 units at a maximum assay concentration of 100 mM)”. This compound also yielded a DPPH in experiment [2] of 0.1 ± 0.0 μmol TE/mL X. Moreover, the ABTS result in experiment [3] was “N/D (Activity lower than 0.05 units at a maximum assay concentration of 100 mM)”. The compound further came in with an ORAC in experiment [4] of 0.2 ± 0.0 μmol TE/μL X.
In turn, `CC1=CC[C@@H](C(C)(C)O)CC1` [α-Terpineol] returned a ChP in the experiment “Chelating power” of 29.9 ± 1.9 μmol EDTAE/mL X. Further, the TBARS in experiment [1] is 15.6 ± 0.5 μmol BHTE/mL X. In “Reducing power”, the RdP result was “N/D (Activity lower than 0.05 units at a maximum assay concentration of 100 mM)”. Besides, in experiment [2], the DPPH result was “N/D (Activity lower than 0.05 units at a maximum assay concentration of 100 mM)”. The compound also returned an ABTS in experiment [3] of 1.1 ± 0.1 μmol TE/mL X. Moreover, the ORAC in experiment [4] was determined as 1.9 ± 0.1 μmol TE/μL X.
With `CC1=CC=C(C(C)C)CC1` [α-terpinene], in “Chelating power”, the “Chelating power (ChP), result in words” value was “high chelating activity” and the ChP was determined as 385.6 ± 29.0 μmol EDTAE/mL X. Moreover, the TBARS result in experiment [1] was “N/D (Activity lower than 0.05 units at a maximum assay concentration of 100 mM)”. Further, in “Reducing power”, the RdP is listed as 11,531.4 ± 637.1 μmol AAE/L X. Besides, the DPPH in experiment [2] was 1.7 ± 0.1 μmol TE/mL X. This compound displayed an ABTS in experiment [3] of 24.6 ± 1.2 μmol TE/mL X. The compound also displayed an ORAC in experiment [4] of 0.4 ± 0.0 μmol TE/μL X.
`C=C1CC/C=C(\C)CC[C@@H]2[C@@H]1CC2(C)C` [β-Caryophyllene] had a ChP in the experiment “Chelating power” of 31.6 ± 2.2 μmol EDTAE/mL X. In experiment [1], this compound registered a TBARS of 76.5 ± 3.4 μmol BHTE/mL X. The RdP entry in “Reducing power” is recorded as “N/D (Activity lower than 0.05 units at a maximum assay concentration of 100 mM)”. The DPPH result in experiment [2] was “N/D (Activity lower than 0.05 units at a maximum assay concentration of 100 mM)”. In experiment [3], the ABTS entry is reported as “N/D (Activity lower than 0.05 units at a maximum assay concentration of 100 mM)”. Also, the ORAC in experiment [4] was 1.7 ± 0.1 μmol TE/μL X.
`C=C1CCC2CC1C2(C)C` (stereo not drawn) [β-Pinene]: in the experiment “Chelating power”, the ChP turned out to be 11.7 ± 0.7 μmol EDTAE/mL X. This compound had a TBARS in experiment [1] of 28.9 ± 1.9 μmol BHTE/mL X. Besides, the RdP result in “Reducing power” is listed as “N/D (Activity lower than 0.05 units at a maximum assay concentration of 100 mM)”. The DPPH in experiment [2] was 0.1 ± 0.0 μmol TE/mL X. For the same compound, the ABTS in experiment [3] worked out at 0.7 ± 0.0 μmol TE/mL X. The ORAC entry in experiment [4] was “N/D (Activity lower than 0.05 units at a maximum assay concentration of 100 mM)”.
Consider `CC1=CCC(C(C)C)=CC1` [γ-terpinene], for which, in “Chelating power”, the ChP is reported as 2.0 ± 0.1 μmol EDTAE/mL X. In experiment [1], the “TBARS antioxidant activity, result in words” value is “strong TBARS antioxidant activity” and the TBARS is on record as 273.2 ± 24.4 μmol BHTE/mL X. For the same compound, the RdP in “Reducing power” was 1990.6 ± 160.2 μmol AAE/L X. For the same compound, the DPPH in experiment [2] turned out to be 2.1 ± 0.1 μmol TE/mL X. The compound also came in with an ABTS in experiment [3] of 15.6 ± 0.7 μmol TE/mL X. The same compound yielded an ORAC in experiment [4] of 1.1 ± 0.1 μmol TE/μL X.
